From ChEMBL document CHEMBL4732020, “The modulatory role of sulfated and non-sulfated small molecule heparan sulfate-glycomimetics in endothelial dysfunction: absolute structural clarification, molecular docking and simulated dynamics, SAR analyses and ADMET studies” (RSC Med Chem, 2021) come the findings set out here.

A value given as a limit tells only on which side of the number the result lay.

The test system of data set [1] is HepG2. As to the kind of experiment: Antioxidant activity in human HepG2 cells assessed as decrease in FFA-induced oxidatively stress by measuring NO production using DAF-2 by H2DCFDA dye based fluorescence assay relative to control. It is filed as functional. Also noted: concentration or dose not given beside the values. The procedure, abridged: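 Palmitate (100 µmol/L)-BSA stressed HepG2 with glycomimetics 1 µmol/L (3 h co-treatment or 12 h pretreatment). For NO: L-arginine 100 µmol/L for 5 min at 37 °C, DAF-2 0.1 µmol/L for 2 min, then A23187 for 30 min; ex 485/em 540 nm, autofluorescence subtracted. L-NAME 100 µmol/L in some runs. ROS: CM-H2DCFDA 10 µmol/L, 30 min, 37 °C, ex 490/em 540 nm.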

Data set [2] has as its system HepG2. Briefly: Antioxidant activity in human HepG2 cells assessed as decrease in FFA-induced ROS production after 24 hrs by ethidium/DAPI based fluorescence assay relative to control. In kind it is functional. The procedure, abridged: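 Cells in serum-free DMEM with 2% fatty-acid-free BSA or palmitate-BSA (100 µmol/L) plus glycomimetics (1 or 10 µmol/L) for 24 h. Then 10 µmol/L dihydroethidium in Hepes-buffered solution for 30 min, DAPI 0.3 µmol/L counterstain. Fluorescence microscopy with constant imaging settings; ROS taken as ethidium/DAPI fluorescence ratio.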

The target in data set [3] is T1, Nitric oxide synthase 3 (Homo sapiens) (UniProt P29474).
T1 sequence (whole entry): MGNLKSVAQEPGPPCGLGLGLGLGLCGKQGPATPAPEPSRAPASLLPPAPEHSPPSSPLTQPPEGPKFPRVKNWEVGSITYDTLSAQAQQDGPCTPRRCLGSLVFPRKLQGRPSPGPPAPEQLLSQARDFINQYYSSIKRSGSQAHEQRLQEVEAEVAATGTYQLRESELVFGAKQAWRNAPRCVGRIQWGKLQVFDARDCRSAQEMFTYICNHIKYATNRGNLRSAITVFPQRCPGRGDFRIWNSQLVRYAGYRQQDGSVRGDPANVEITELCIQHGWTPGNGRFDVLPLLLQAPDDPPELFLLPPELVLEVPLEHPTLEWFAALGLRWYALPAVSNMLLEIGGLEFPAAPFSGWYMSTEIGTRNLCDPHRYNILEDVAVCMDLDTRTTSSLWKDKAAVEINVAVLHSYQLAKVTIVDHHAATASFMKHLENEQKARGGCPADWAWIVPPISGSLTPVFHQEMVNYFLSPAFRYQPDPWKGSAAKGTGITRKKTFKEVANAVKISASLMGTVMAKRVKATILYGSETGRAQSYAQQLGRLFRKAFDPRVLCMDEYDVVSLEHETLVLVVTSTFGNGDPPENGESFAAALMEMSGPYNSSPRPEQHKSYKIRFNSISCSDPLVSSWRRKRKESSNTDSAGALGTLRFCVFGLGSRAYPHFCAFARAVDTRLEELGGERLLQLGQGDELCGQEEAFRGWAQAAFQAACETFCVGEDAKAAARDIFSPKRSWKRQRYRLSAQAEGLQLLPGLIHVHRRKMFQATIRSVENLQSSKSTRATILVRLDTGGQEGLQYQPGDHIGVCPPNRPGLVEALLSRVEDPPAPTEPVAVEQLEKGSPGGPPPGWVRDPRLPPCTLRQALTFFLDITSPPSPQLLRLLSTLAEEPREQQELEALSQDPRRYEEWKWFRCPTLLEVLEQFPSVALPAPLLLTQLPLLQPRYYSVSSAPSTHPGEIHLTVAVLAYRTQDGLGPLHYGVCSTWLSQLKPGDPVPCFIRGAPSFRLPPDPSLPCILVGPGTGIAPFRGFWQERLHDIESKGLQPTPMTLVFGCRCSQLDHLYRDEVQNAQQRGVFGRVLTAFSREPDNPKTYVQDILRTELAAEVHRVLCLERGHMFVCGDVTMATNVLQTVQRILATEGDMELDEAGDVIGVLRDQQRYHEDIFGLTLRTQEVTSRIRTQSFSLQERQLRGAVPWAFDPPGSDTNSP
As to the kind of experiment: Induction of eNOS phosphorylation in FFA-induced oxidatively stress human HepG2 cells by Western blot analysis relative to control. Set-up: concentration or dose not given beside the values. The procedure, abridged: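 HepG2 stressed with palmitate 100 µmol/L-BSA plus glycomimetics 1 µmol/L. Lysed in RIPA, 30 µg protein by SDS-PAGE onto PVDF. Blocked 1 h in 5% milk/TBS-T; rabbit anti-phospho-eNOS overnight at 4 °C, HRP secondary 1 h at RT, ECL detection. Signal quantified by densitometry.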
(In general: Immunoblotting shows a protein as a band on a membrane.)

The test system of data set [4] is HepG2. As to the kind of experiment: Antioxidant activity in human HepG2 cells assessed as decrease in FFA-induced NADPH oxidase activity by lucigenin-enhanced chemiluminescence based scintillation counting method relative to control. It is filed as functional. The procedure, abridged:
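HepG2 cells given FFA-BSA (palmitate 100 µmol/L) with glycomimetics 1 µmol/L for 3 h, or 12 h pretreatment then 3 h palmitate. Homogenized in 20 mmol/L H2KPO4/1 mmol/L EDTA with protease inhibitors. 50 µg protein with NADPH 100 µmol/L and lucigenin 5 µmol/L; luminescence over 200 s. Basal activity subtracted; expressed as RLU/min/µg protein.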

For data set [5], the system named is HepG2. Briefly: Cytotoxicity against human HepG2 cells assessed as reduction in cell viability incubated for 72 hrs by MTT assay. In kind it is cell-based. The following applies: hepg2, 72 h. The procedure, abridged:
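HepG2 plated 24 h before dosing. Compound at 8 concentrations in triplicate, serially diluted in 0.5% DMSO growth medium, for 72 h. MTT loaded 1 h before end; solubilised in DMSO, read at 570 nm. Significance limits come from vehicle wells. Minimum effective concentration taken from the lowest concentration exceeding significance; AC50 fitted when dose-response is clear.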

Data set [6] in a line: Chemical stability of compound. It is filed as physicochemical.
The test system of the next data set is HepG2 (Homo sapiens). As to the kind of experiment: Cytotoxicity against HepG2 cells assessed as reduction in cell viability incubated for 72 hrs by MTT assay. The conditions noted are these: hepg2, 72 h. On the technique in general: Formazan colour is commonly taken as a measure of viable cells.
The nature of data set [7]: Metabolic stability in rat liver microsomes assessed as half life at 3 uM measured up to 45 mins in presence of NADPH by LC-MS/MS analysis. In kind it is ADME, Microsome. The procedure, abridged:
(§1)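 Pooled liver microsomes 0.5 mg/mL protein in 0.1 M phosphate pH 7.4 with compound 3 µM (0.25% DMSO), prewarmed at 37 °C. Started with NADPH 1 mM; sampled at 0, 5, 15, 30, 45 min into methanol. Minus-NADPH control at 45 min; single incubations. t½ = 0.693/k; CLint = V×0.693/t½ in µL/min/mg protein.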

Data set [8] is described as follows: Metabolic stability in mouse liver microsomes assessed as half life at 3 uM measured up to 45 mins in presence of NADPH by LC-MS/MS analysis. In kind it is ADME, Microsome. The procedure, abridged: as §1
Data set [9] can be described thus: Metabolic stability in mouse liver microsomes assessed as intrinsic clearance at 3 uM measured up to 45 mins in presence of NADPH by LC-MS/MS analysis. In kind it is ADME, Microsome. The following applies: read-out: CLH. The procedure, abridged:
as §1
On the technique in general: Liver microsomes are vesicles of endoplasmic reticulum, rich in cytochrome P450 enzymes.

A short description of data set [10]: Kinetic solubility of compound in PBS at pH 7.4 incubated for 2 hrs by turbidometric analysis. It is filed as physicochemical. The conditions noted are these: read-out: Kinetic_solubility. The procedure, abridged:
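DMSO solutions diluted 1 in 100 into 0.01 M PBS pH 7.4 (final 1% DMSO) to give 1–100 µM; 7 replicate wells. Incubated 2 h at 37 °C, absorbance read at 620 nm. Solubility estimated as the concentration raising absorbance above vehicle.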

A short description of data set [11]: Metabolic stability in rat liver microsomes assessed as intrinsic clearance at 3 uM measured up to 45 mins in presence of NADPH by LC-MS/MS analysis. The following applies: read-out: CLH. In kind it is ADME, Microsome. The procedure, abridged: as §1
Data set [12] deals with Voltage-gated inwardly rectifying potassium channel KCNH2 (Homo sapiens, UniProt Q12809). Briefly: Inhibition of recombinant human ERG expressed in CHO cells at -80 mV holding potential by automated patch clamp method. In kind it is cell-based. The procedure, abridged:
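hERG-CHO cells on automated IonWorks patch clamp at room temperature. Extracellular DPBS pH 7.2, HEPES-buffered intracellular solution, amphotericin B perforation. Compounds typically at 0.008–25 µM (5-fold steps, final DMSO 0.25%), 300 s exposure, 4 replicate wells. Response is post/pre current ×100; IC50 from Hill fit.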

Voltage-gated inwardly rectifying potassium channel KCNH2, sequence (Q12809 whole entry): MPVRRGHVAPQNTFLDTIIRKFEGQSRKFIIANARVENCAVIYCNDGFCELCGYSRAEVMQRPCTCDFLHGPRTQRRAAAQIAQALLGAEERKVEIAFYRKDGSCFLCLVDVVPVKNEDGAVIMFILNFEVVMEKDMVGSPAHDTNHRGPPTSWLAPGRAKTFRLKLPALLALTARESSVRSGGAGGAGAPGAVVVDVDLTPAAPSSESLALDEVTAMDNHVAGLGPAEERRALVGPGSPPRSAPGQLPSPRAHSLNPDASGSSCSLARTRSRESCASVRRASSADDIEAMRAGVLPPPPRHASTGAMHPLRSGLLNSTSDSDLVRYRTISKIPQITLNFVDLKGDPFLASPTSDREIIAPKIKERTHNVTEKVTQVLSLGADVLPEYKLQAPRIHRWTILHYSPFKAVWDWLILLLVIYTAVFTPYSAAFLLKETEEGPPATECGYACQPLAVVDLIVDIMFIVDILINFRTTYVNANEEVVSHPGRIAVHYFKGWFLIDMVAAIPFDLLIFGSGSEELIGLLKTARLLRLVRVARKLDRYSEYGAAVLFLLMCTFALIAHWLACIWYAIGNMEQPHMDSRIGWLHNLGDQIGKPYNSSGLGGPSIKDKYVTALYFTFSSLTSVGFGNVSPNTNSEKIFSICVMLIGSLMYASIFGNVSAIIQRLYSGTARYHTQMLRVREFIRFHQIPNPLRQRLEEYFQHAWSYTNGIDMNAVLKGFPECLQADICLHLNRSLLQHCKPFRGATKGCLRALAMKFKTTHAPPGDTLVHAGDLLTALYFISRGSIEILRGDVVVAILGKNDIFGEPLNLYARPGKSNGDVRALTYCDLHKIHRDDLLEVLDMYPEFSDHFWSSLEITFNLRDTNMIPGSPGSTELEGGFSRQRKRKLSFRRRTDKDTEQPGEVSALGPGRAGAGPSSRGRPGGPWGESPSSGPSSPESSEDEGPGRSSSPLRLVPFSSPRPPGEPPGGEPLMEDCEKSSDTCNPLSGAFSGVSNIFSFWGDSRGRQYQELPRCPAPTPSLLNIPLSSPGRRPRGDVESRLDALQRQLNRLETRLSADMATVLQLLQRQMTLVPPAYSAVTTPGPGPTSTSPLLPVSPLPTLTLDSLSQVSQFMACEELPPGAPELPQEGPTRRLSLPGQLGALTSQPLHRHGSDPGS

On to `COC(=O)c1cc(OC[C@H](O)CO)ccc1OC[C@@H](O)CO` (mixture of isomers), for which the Activity with HepG2 [1] came out at 46%; in data set [3] it was 286%. Further, the figures for the “inhibition (INH)” value with HepG2 [2] and in the data set on HepG2 [4] were 36% and 26%, respectively.

In the case of `COC(=O)c1cc(OC[C@@H](COS(=O)(=O)[O-])OS(=O)(=O)[O-])ccc1OCCCCOS(=O)(=O)[O-].[Na+].[Na+].[Na+]`, the Activity in the data set on HepG2 [1] was 63%; in data set [3] it was 397%; with HepG2 [5] it was “Non-Toxic”; in the data set on HepG2 (Homo sapiens), “Non-Toxic”. Besides, the “inhibition (INH)” value with HepG2 [2] was 39%; in the data set on HepG2 [4] it was 27%. Besides, the Stabilty entry in data set [6] is listed as “Stable”.

Broadly, the half-life is how long it takes for the measured level to halve. As a reminder, the IC50 is the concentration that inhibits the measured activity by half. For `COC(=O)c1cc(OC[C@H](COS(=O)(=O)[O-])OS(=O)(=O)[O-])ccc1OC[C@@H](COS(=O)(=O)[O-])OS(=O)(=O)[O-].[Na+].[Na+].[Na+].[Na+]`, the Activity in the data set with HepG2 [1] is 62%; in data set [3] it was 318%; in the data set with HepG2 [5] it was “Non-Toxic”; with HepG2 (Homo sapiens), “Non-Toxic”. Besides, the half-life at 3 µM turned out to be 35.7 h in data set [7] and 8.03 h in data set [8]. Moreover, the results for the “inhibition (INH)” value with HepG2 [2] and in the data set with HepG2 [4] were 29% and 31%, respectively. Also, the values for the microsomal CLint at 3 µM in [9] and in data set [11] were 2.88 µL/min/mg and 0.649 µL/min/mg, respectively. Further, the solubility kinetic at 2 h in [10] was above 100 µM. For the same molecule, the Stabilty entry in [6] is reported as “Stable”. Further, the IC50 in data set [12] is above 25 µM.

`COC(=O)c1cc(OC[C@@H](COS(=O)(=O)[O-])OS(=O)(=O)[O-])ccc1OC[C@H](COS(=O)(=O)[O-])OS(=O)(=O)[O-].[Na+].[Na+].[Na+].[Na+]`: the Activity in the data set on HepG2 [1] is 110%; in data set [3], 342%; in the data set with HepG2 [5], “Non-Toxic”; in the data set on HepG2 (Homo sapiens), “Non-Toxic”. The half-life at 3 µM in data set [7] was 2.42 h; in data set [8] it was 30.7 h. Also, the “inhibition (INH)” value in the data set with HepG2 [2] was found to be 28%; in the data set with HepG2 [4], 29%. Further, the results for the microsomal CLint at 3 µM in [9] and in data set [11] were 0.755 µL/min/mg and 9.56 µL/min/mg, respectively. For the same molecule, in [10], the solubility kinetic at 2 h is above 100 µM. For the same molecule, in data set [6], the Stabilty result is “Stable”.

As for `O=C([O-])c1cc(OC[C@H](O)CO)ccc1OC[C@@H](O)CO.[Na+]` (mixture of isomers), the Activity was 41% with HepG2 [1] and 312% in data set [3]. The “inhibition (INH)” value in the data set with HepG2 [2] came to 23%; with HepG2 [4], 21%.

As to `O=C([O-])c1cc(OC[C@@H](O)CO)ccc1OC[C@H](O)CO.[Na+]` (mixture of isomers), the values for the Activity (with HepG2 [1]; in data set [3]) were 52% and 294%, respectively. In addition, the “inhibition (INH)” value amounted to 19% in the data set with HepG2 [2] and 27% with HepG2 [4].

With `COC(=O)c1cc(OC[C@H](COS(=O)(=O)[O-])OS(=O)(=O)[O-])ccc1OCCCCOS(=O)(=O)[O-].[Na+].[Na+].[Na+]`, the Activity was 52% in the data set with HepG2 [1], 613% in [3], “Non-Toxic” with HepG2 [5] and “Non-Toxic” in the data set with HepG2 (Homo sapiens). Moreover, the “inhibition (INH)” value with HepG2 [2] is 23%; in the data set on HepG2 [4], 31%. In addition, in [6], the Stabilty entry was “Stable”.
